Here are results for 19 compounds from ChEMBL document CHEMBL3045942, “Design, synthesis, and anti-tobacco mosaic virus (TMV) activity of phenanthroindolizidines and their analogues” (2012).

Usually inhibition stands for how much of the control response was suppressed.

Common to all, as to format: functional
Experiment [1] relates to Tobacco mosaic virus. Kind of experiment: In vivo antiviral activity against Tobacco mosaic virus (TMV) inoculated right side of Nicotiana tabacum L. leaves assessed as protection effect at 100 ug/mL preincubated 12 hr before viral challenge measured after 3 to 4 days. In a few lines: (§1)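 Protective test on same-age growing Xanthi nc tobacco leaves. Compound solution was smeared on the left half and solvent on the right half as control. After 12 h, leaves were inoculated with TMV applied by brush. Inhibition % = (mean control lesions − mean treated lesions)/mean control lesions × 100. Three replicates.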

In experiment [2] the test system is Tobacco mosaic virus. Briefly: In vivo antiviral activity against Tobacco mosaic virus (TMV) inoculated right side of Nicotiana tabacum L. leaves assessed as protection effect at 500 ug/mL preincubated 12 hr before viral challenge measured after 3 to 4 days. In a few lines: as §1
The test system of experiment [3] is Tobacco mosaic virus. Kind of experiment: In vivo antiviral activity against Tobacco mosaic virus (TMV) pre-inoculated Nicotiana tabacum L. leaves assessed as curative effect at 100 ug/mL measured after 3 to 4 days. Summed up: (§2)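 Curative test on same-age growing Xanthi nc leaves. Whole leaves were first inoculated with TMV (6.0 × 10−3 mg mL−1), then washed with water and dried. Compound solution was smeared on the left half and solvent on the right half as control. Local lesions were counted 3–4 days after inoculation, and inhibition % was derived from mean lesion numbers. Three replicates.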

Experiment [4] concerns Tobacco mosaic virus. Kind of experiment: In vivo antiviral activity against Tobacco mosaic virus (TMV) pre-inoculated Nicotiana tabacum L. leaves assessed as curative effect at 500 ug/mL measured after 3 to 4 days. In a few lines:
as §2

Experiment [5] has as its system Tobacco mosaic virus. Briefly: In vivo antiviral activity against Tobacco mosaic virus (TMV) inoculated left side of Nicotiana tabacum L. leaves assessed as inactivation effect at 100 ug/mL co-incubated with virus measured after 3 to 4 days. In a few lines:
(§3)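 Inactivation test in N. tabacum var. Xanthi nc. Virus was mixed with an equal volume of compound solution for 30 min and the mixture inoculated on the left leaf half. The right half received a solvent–virus mixture as control. Local lesions were counted 3–4 days after inoculation. Inhibition % was calculated from mean lesion numbers of control versus treated halves. Three replicates.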

Experiment [6] deals with Tobacco mosaic virus. Kind of experiment: In vivo antiviral activity against Tobacco mosaic virus (TMV) inoculated left side of Nicotiana tabacum L. leaves assessed as inactivation effect at 500 ug/mL co-incubated with virus measured after 3 to 4 days. Summed up:
as §3

Experiment [7] relates to Tobacco mosaic virus. Kind of experiment: Antiviral activity against Tobacco mosaic virus (TMV) inoculated in 5-6 growth stage leaf assessed as inhibition effect at 100 ug/mL at 25 degC after 72 hr by half-leaf method. Summed up:
(§4)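 Half-leaf assay on fresh leaves of Nicotiana tabacum var. Xanthi nc at the 5–6 growth stage. Leaves were rub-inoculated with leaf juice (TMV 5.88 × 10−2 μg mL−1) and cut in halves along the main vein. One half was immersed in compound solution and the other in double-distilled water for 20 min, then kept at 25 °C for 72 h. Inhibition % = (mean control lesions − mean treated lesions)/mean control lesions × 100. At least 3 replicates.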

For experiment [8], the system named is Tobacco mosaic virus. Kind of experiment: Antiviral activity against Tobacco mosaic virus (TMV) inoculated in 5-6 growth stage leaf assessed as inhibition effect at 500 ug/mL at 25 degC after 72 hr by half-leaf method. Summed up:
as §4

With `COc1ccc2c3c(c4cc(OC)c(OC)cc4c2c1)CN1CCC[C@H]1[C@H]3O`, the Activity came to 24.5% in experiment [1]; 41.3% in experiment [2]; 17.2% in experiment [3]; 40% in experiment [4]; 0% in experiment [5]; 32.4% in experiment [6]. The inhibition at 100 µg/mL in experiment [7] amounted to 29.6%. Besides, in experiment [8], the inhibition at 500 µg/mL worked out at 45.2%.
Take `COc1ccc2c3c(c4cc(OC)c(OC)cc4c2c1)CN1CCC[C@@H]1[C@@H]3O`: the Activity came out at 30.2% in experiment [1]; 54.4% in experiment [2]; 27.8% in experiment [3]; 56.2% in experiment [4]; 33.3% in experiment [5]; 51.2% in experiment [6]. Besides, in experiment [7], the inhibition at 100 µg/mL was found to be 33.1%. Moreover, the inhibition at 500 µg/mL in experiment [8] turned out to be 47.7%.
For `COc1ccc2c3c(c4cc(OC)c(OC)cc4c2c1)CN1CCC[C@H]1C3`, the Activity in experiment [1] was 51.3%; in experiment [2], 70.2%; in experiment [3] it was 43.7%; in experiment [4], 65.1%; in experiment [5], 40.3%; in experiment [6], 59.8%. In experiment [7], the inhibition at 100 µg/mL is 50%. The inhibition at 500 µg/mL in experiment [8] was 71.2%.
Regarding `COc1ccc2c3c(c4cc(OC)c(OC)cc4c2c1)CN1CCC[C@@H]1C3`, the Activity in experiment [1] worked out at 31.7%; in experiment [2], 60.5%; in experiment [3], 24.5%; in experiment [4] it was 44.7%; in experiment [5] it was 23.6%; in experiment [6], 48.9%. Besides, the inhibition at 100 µg/mL in experiment [7] worked out at 32.9%. Moreover, the inhibition at 500 µg/mL in experiment [8] came out at 56.5%.
For `COc1cc2c3c(c4cc(OC)c(OC)cc4c2cc1OC)[C@@H](O)[C@H]1CCCN1C3`, the Activity worked out at 26.5% in experiment [1]; 53.9% in experiment [2]; 32.8% in experiment [3]; 43.4% in experiment [4]; 26.7% in experiment [5]; 49.2% in experiment [6]. Besides, in experiment [7], the inhibition at 100 µg/mL was determined as 23%. The inhibition at 500 µg/mL in experiment [8] was 51.2%.
As to `COc1ccc2c3c(c4cc(OC)c(OC)cc4c2c1)[C@H](O)[C@@H]1CCCN1C3`, the Activity in experiment [1] was 0%; in experiment [2], 21.2%; in experiment [3] it was 0%; in experiment [4] it was 19.3%; in experiment [5] it was 0%; in experiment [6], 24.8%. In addition, the inhibition at 100 µg/mL in experiment [7] worked out at 23%. Besides, the inhibition at 500 µg/mL in experiment [8] worked out at 51.2%.
Consider `COc1ccc2c3c(c4cc(OC)c(OC)cc4c2c1)[C@@H](O)[C@H]1CCCN1C3`, for which the Activity in experiment [1] stood at 7.3%; in experiment [2], 39.6%; in experiment [3], 10.2%; in experiment [4], 34.9%; in experiment [5] it was 14.2%; in experiment [6] it was 38.5%. Besides, the inhibition at 100 µg/mL in experiment [7] is 21.6%. Also, in experiment [8], the inhibition at 500 µg/mL was determined as 43.5%.
Turning to `COc1cc2c3c(c4cc(OC)c(OC)cc4c2cc1OC)NC[C@@H]1CCCN1C3`, the Activity in experiment [1] was 28.5%; in experiment [2], 53.6%; in experiment [3] it was 22.7%; in experiment [4], 44.6%; in experiment [5] it was 20.3%; in experiment [6] it was 42.5%. Also, the inhibition at 100 µg/mL in experiment [7] is 18.5%. The inhibition at 500 µg/mL in experiment [8] worked out at 50%.
Turning to `COc1cc2c3c(c4cc(OC)c(OC)cc4c2cc1OC)NC(=O)[C@H]1CCCN1C3`, the Activity in experiment [1] amounted to 19.7%; in experiment [2], 36.4%; in experiment [3], 18.9%; in experiment [4], 35.7%; in experiment [5], 21.2%; in experiment [6], 34.9%. Moreover, the inhibition at 100 µg/mL in experiment [7] is 20%. Further, in experiment [8], the inhibition at 500 µg/mL was found to be 32.2%.
In the case of `COc1cc2cc(CN3CCC[C@H]3C)c3cc(OC)c(OC)cc3c2cc1OC`, the Activity in experiment [1] is given as 13.1%; in experiment [2] it was 39.6%; in experiment [3], 0%; in experiment [4] it was 25.8%; in experiment [5], 0%; in experiment [6], 25.2%. Further, in experiment [7], the inhibition at 100 µg/mL was found to be 0%. The inhibition at 500 µg/mL in experiment [8] is 29.8%.
On to `COc1cc2cc(C(=O)N3CCC[C@H]3C)c3cc(OC)c(OC)cc3c2cc1OC`, for which the Activity in experiment [1] is 18.9%; in experiment [2] it was 43.3%; in experiment [3], 6.2%; in experiment [4] it was 30.1%; in experiment [5] it was 9.6%; in experiment [6], 31.3%. For the same compound, the inhibition at 100 µg/mL in experiment [7] stood at 15.3%. Further, the inhibition at 500 µg/mL in experiment [8] is 38.4%.
Turning to `COc1cc2c3c(c4cc(OC)c(OC)cc4c2cc1OC)C(=O)n1cccc1C3`, the Activity in experiment [1] was determined as 5.3%; in experiment [2] it was 21.5%; in experiment [3], 0%; in experiment [4] it was 17.5%; in experiment [5], 8.5%; in experiment [6], 22.6%. For the same compound, the inhibition at 100 µg/mL in experiment [7] is 0%. Moreover, in experiment [8], the inhibition at 500 µg/mL came to 15.3%.
On to `COc1cc2c3c(c4cc(OC)c(OC)cc4c2cc1OC)C(=O)N1CCC[C@H]1C3`, for which the Activity stood at 23.4% in experiment [1]; 43.5% in experiment [2]; 14.8% in experiment [3]; 30.1% in experiment [4]; 20.5% in experiment [5]; 37% in experiment [6]. In addition, the inhibition at 100 µg/mL in experiment [7] was 30.9%. Also, the inhibition at 500 µg/mL in experiment [8] was found to be 48.1%.
On to `COc1cc2c3c(c4cc(OC)c(OC)cc4c2cc1OC)NC[C@H]1CCCN1C3`, for which the Activity in experiment [1] amounted to 33.7%; in experiment [2], 46.5%; in experiment [3], 28.7%; in experiment [4], 44.6%; in experiment [5] it was 12.6%; in experiment [6], 31.5%. In addition, the inhibition at 100 µg/mL in experiment [7] was 23.1%. Moreover, the inhibition at 500 µg/mL in experiment [8] turned out to be 40.4%.
Turning to `COc1cc2c3c(c4cc(OC)c(OC)cc4c2cc1OC)NC(=O)[C@@H]1CCCN1C3`, the Activity was 7.6% in experiment [1]; 29.7% in experiment [2]; 0% in experiment [3]; 31.5% in experiment [4]; 22.2% in experiment [5]; 32.9% in experiment [6]. Further, in experiment [7], the inhibition at 100 µg/mL stood at 4.6%. The inhibition at 500 µg/mL in experiment [8] amounted to 34.8%.
Take `COc1cc2c3c(c4cc(OC)c(OC)cc4c2cc1OC)[C@H](O)[C@@H]1CCCN1C3`: the Activity came out at 20% in experiment [1]; 63.7% in experiment [2]; 30.6% in experiment [3]; 61.9% in experiment [4]; 32.9% in experiment [5]; 57.8% in experiment [6]. Besides, the inhibition at 100 µg/mL in experiment [7] is 34.7%. In experiment [8], the inhibition at 500 µg/mL is 62.4%.
In the case of `COc1ccc2c3c(c4cc(OC)c(OC)cc4c2c1)C[C@H]1CCCN1C3` [(-)-ANTOFINE], the Activity in experiment [1] was found to be 20.4%; in experiment [2], 45.5%; in experiment [3], 19.4%; in experiment [4], 46%; in experiment [5] it was 15.3%; in experiment [6] it was 42.7%. In addition, the inhibition at 100 µg/mL in experiment [7] was 27.4%. The inhibition at 500 µg/mL in experiment [8] is 52.8%.
Take `COc1cc2c3c(c4cc(OC)c(OC)cc4c2cc1OC)CN1CCC[C@H]1C3` [(S)-TYLOPHORINE]: the Activity was determined as 28.6% in experiment [1]; 56.8% in experiment [2]; 37% in experiment [3]; 53.8% in experiment [4]; 34.2% in experiment [5]; 50.5% in experiment [6]. In addition, the inhibition at 100 µg/mL in experiment [7] was 36.9%. In addition, in experiment [8], the inhibition at 500 µg/mL came out at 54.1%.
Regarding `COc1ccc2c3c(c4cc(OC)c(OC)cc4c2c1)C[C@@H]1CCCN1C3` [HYPOESTESTATIN 1], the Activity in experiment [1] is 28.4%; in experiment [2] it was 56.4%; in experiment [3] it was 26.7%; in experiment [4], 55.5%; in experiment [5] it was 37.2%; in experiment [6], 51.1%. For the same compound, the inhibition at 100 µg/mL in experiment [7] worked out at 30.5%. For the same compound, the inhibition at 500 µg/mL in experiment [8] amounted to 60.2%.
